Results taken from ChEMBL document CHEMBL4732095, “Novel naphthylamide derivatives as dual-target antifungal inhibitors: Design, synthesis and biological evaluation” (Eur J Med Chem, 2021).
Calls of active or inactive are those of the source. No cut-off for these calls is given here.

Legend:
Candida albicans SC5314 [1] = experiment: Inhibition of SE/CYP51 in Candida albicans ATCC SC5314 assessed as unknown sterol level at […] ug/ml incubated for 48 hrs by LC/MS analysis (reference value: 3.5 %); set-up: scale not given: the % may be the effect or the level left; conditions: dose 0.125 µg/ml
Candida albicans SC5314 [2] = experiment: Inhibition of SE/CYP51 in Candida albicans ATCC SC5314 assessed as ergosterol level at 0.5 ug/ml incubated for 48 hrs by LC/MS analysis (reference value: 95.1 %); set-up: scale not given: the % may be the effect or the level left; conditions: dose 0.5 µg/ml
Summary of the method: (§1)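 C. albicans SC5314 cells exposed to compound at 0.125, 0.5 or 4 μg/mL for 48 h, alongside untreated, fluconazole and naftifine controls. Sterols (ergosterol, squalene, lanosterol, eburicol, unknown) analysed by LC-MS. Each component expressed as percentage of total sterols from peak area ratios.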

Candida albicans [3] = experiment: Antifungal activity against Candida albicans ATCC SC5314 assessed as reduction in survival rate of fungal cells (reference value: 97%); format: functional
[4] = target: Lanosterol 14-alpha demethylase (Candida albicans (strain SC5314 / ATCC MYA-2876) (Yeast), UniProt P10613); experiment: Inhibition of Candida albicans ATCC SC5314 CYP51 incubated for 30 mins by HPLC method
Lanosterol 14-alpha demethylase, sequence (P10613 whole entry): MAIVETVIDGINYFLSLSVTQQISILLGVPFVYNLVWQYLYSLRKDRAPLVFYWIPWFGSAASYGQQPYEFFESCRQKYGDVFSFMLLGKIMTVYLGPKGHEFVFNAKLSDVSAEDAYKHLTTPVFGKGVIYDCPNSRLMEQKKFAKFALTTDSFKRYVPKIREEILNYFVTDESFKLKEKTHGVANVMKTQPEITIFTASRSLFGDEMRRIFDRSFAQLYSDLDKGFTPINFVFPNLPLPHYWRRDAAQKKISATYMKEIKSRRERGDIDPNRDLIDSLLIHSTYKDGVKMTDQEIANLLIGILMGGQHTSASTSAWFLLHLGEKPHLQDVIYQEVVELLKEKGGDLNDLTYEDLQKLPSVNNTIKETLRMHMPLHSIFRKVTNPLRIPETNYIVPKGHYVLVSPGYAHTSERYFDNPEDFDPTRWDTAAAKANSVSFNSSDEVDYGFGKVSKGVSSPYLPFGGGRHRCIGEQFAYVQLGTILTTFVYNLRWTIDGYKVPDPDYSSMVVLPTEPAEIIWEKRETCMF

Candida albicans SC5314 [5] = experiment: Inhibition of SE/CYP51 in Candida albicans ATCC SC5314 assessed as lanosterol level at 4 ug/ml incubated for 48 hrs by LC/MS analysis; set-up: scale not given: the % may be the effect or the level left; conditions: dose 4.0 µg/ml; summary of the method: as §1
[6] = Toxicity in mouse infected with Candida albicans SC5314 assessed as change in heart morphology administered via abdomen for 7 days by H and E staining based histological analysis; conditions: in vivo, ip, 168 h, time 7 day
Summary of the method: (§2)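 Mice infected with C. albicans SC5314 by subcutaneous abdominal injection, then randomized into saline, and two compound-treated groups. Treatment given by abdominal injection for 7 days, with body weight monitored. Heart, liver, spleen, lung, kidney and infected abdominal tissue harvested for H&E histology.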

Candida albicans [7] = experiment: Antifungal activity against Candida albicans ATCC SC5314 assessed as decrease in fungal cell density at 10 nM/mL by polarizing microscopy; format: functional, organism-based; conditions: dose 10.0 nmol/ml
Summary of the method: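 C. albicans ATCC SC5314 observed by polarizing microscopy over treatment time. Untreated, fluconazole- and naftifine-treated control groups were included. Cell density, dividing cells and cell fracture were assessed, with cell counts taken per field.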

Candida albicans [8] = experiment: In vivo antifungal activity against Candida albicans SC5314 infected in mouse assessed as uniform cell distribution injected via abdomen for 7 days by H and E staining based histological analysis; format: functional, organism-based; conditions: time 7.0 day; summary of the method: as §2
Aspergillus fumigatus = experiment: Antifungal activity against Aspergillus fumigatus KM8001 assessed as inhibition of microbial growth by NCCLS protocol based method; format: functional
Summary of the method: (§3)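 Broth MIC50 determined following NCCLS guidelines in Sabouraud medium, with fungal suspension in 24-well format. Compound tested at 0.0625, 0.125, 0.5, 1, 2, 4, 8 and 16 μg/mL. Plates cultured statically at 35 °C. MIC50 is the lowest concentration giving 50% growth inhibition. Naftifine and fluconazole served as positive controls.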

Candida albicans [9] = experiment: Antifungal activity against Candida albicans ATCC 10231 assessed as inhibition of microbial growth by NCCLS protocol based method; format: functional; summary of the method: as §3
Candida albicans SC5314 [10] = experiment: Inhibition of SE/CYP51 in Candida albicans ATCC SC5314 assessed as unknown sterol level at 0.5 ug/ml incubated for 48 hrs by LC/MS analysis (reference value: 3.5 %); set-up: scale not given: the % may be the effect or the level left; conditions: dose 0.5 µg/ml; summary of the method: as §1
Candida albicans SC5314 [11] = experiment: Inhibition of SE/CYP51 in Candida albicans ATCC SC5314 assessed as eburicol level at […] ug/ml incubated for 48 hrs by LC/MS analysis (reference value: 1.4 %); set-up: scale not given: the % may be the effect or the level left; conditions: dose 0.125 µg/ml
Candida albicans SC5314 [12] = experiment: Inhibition of SE/CYP51 in Candida albicans ATCC SC5314 assessed as squalene level at 0.125 ug/ml incubated for 48 hrs by LC/MS analysis; set-up: scale not given: the % may be the effect or the level left; conditions: dose 0.125 µg/ml
Summary of the method: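 C. albicans ATCC SC5314 cells exposed to drug at 0.125, 0.5 or 4 μg/mL for 48 h, alongside an untreated control. Sterols were extracted and analysed by LC-MS. Ergosterol, squalene, lanosterol, eburicol and unknown sterols are each given as % of total sterols, calculated from the peak area ratio of each component.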

Candida albicans [13] = experiment: In vivo antifungal activity against Candida albicans infected in mouse assessed as disappearance of cell nuclear aggregation injected via abdomen for 7 days by H and E staining based histological analysis; format: functional, organism-based; conditions: SC5314, time 7.0 day; summary of the method: as §2
[14] = Hepatotoxicity in mouse infected with Candida albicans SC5314 assessed as effect on aspartate aminotransferase level in plasma administered via abdomen for 7 days (reference value: 104.7 +/- 5.2 IU/L); format: toxicity; conditions: ip, 168 h, time 7 day
Candida albicans [15] = experiment: Antifungal activity against Candida albicans ATCC SC5314 assessed as edema cavitation at 4 ug/ml incubated for 72 hrs by TEM analysis; format: functional, organism-based; conditions: dose 4.0 µg/ml
Summary of the method: (§4)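 C. albicans SC5314 suspension prepared per NCCLS protocol, exposed to compound at 4 μg/mL and incubated at 35 °C. Sampled at 72 h and 144 h, with a 0 h reference. Samples fixed at 4 °C in 3% glutaraldehyde, washed in PBS, stained with uranium/osmium for 30 min, and imaged by transmission electron microscopy.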

Candida albicans [16] = experiment: Antifungal activity against Candida albicans ATCC SC5314 assessed as disappearance of fungal cell boundaries at 4 ug/ml incubated for 72 hrs by TEM analysis; format: functional, organism-based; conditions: dose 4.0 µg/ml; summary of the method: as §4
Candida albicans [17] = experiment: Antifungal activity against Candida albicans ATCC SC5314 assessed as appearance of disordered ridge arrangement in cytoplasm at 4 ug/ml incubated for 72 hrs by TEM analysis; format: functional, organism-based; conditions: dose 4.0 µg/ml; summary of the method: as §4
Candida albicans [18] = experiment: Antifungal activity against Candida albicans ATCC SC5314 assessed as irregular cell structure at 4 ug/ml incubated for 72 hrs by TEM analysis; format: functional, organism-based; conditions: dose 4.0 µg/ml; summary of the method: as §4
Candida albicans [19] = experiment: Antifungal activity against Candida albicans ATCC SC5314 assessed as exfoliation of rough ER particles at 4 ug/ml incubated for 72 hrs by TEM analysis; format: functional, organism-based; conditions: dose 4.0 µg/ml; summary of the method: as §4
Candida albicans [20] = experiment: Antifungal activity against Candida albicans ATCC SC5314 assessed as cracked fungal cells at 4 ug/ml incubated for 144 hrs by TEM analysis; format: functional, organism-based; conditions: dose 4.0 µg/ml; summary of the method: as §4

Row | Structure (SMILES) | Activity (Candida albicans SC5314 [1]) [%] | Activity (Candida albicans SC5314 [2]) [%] | Activity (Candida albicans [3]) [%] | IC50 [4] [µM] | Activity (Candida albicans SC5314 [5]) [%] | Activity [6] | Activity (Candida albicans [7]) | Activity (Candida albicans [8]) | MIC50 (Aspergillus fumigatus) [µg/mL] | MIC50 (Candida albicans [9]) [µg/mL] | Activity (Candida albicans SC5314 [10]) [%] | Activity (Candida albicans SC5314 [11]) [%] | Activity (Candida albicans SC5314 [12]) [%] | Activity (Candida albicans [13]) | Activity [14] [IU/L] | other results
1 | O=C(NC(Cn1ccnc1)C(=O)NCc1ccncc1)c1ccc2ccccc2c1 (stereo unspecified) | 5 | 35.6 | 16 | 1.15 | 10.9 | Non-Toxic | Active | Active | 4 | 0.25 | 4.8 | 13.6 | 9.2 | Active | 108.6 | –
2 | CC(NC(=O)c1cccc2ccccc12)C(=O)NC(Cn1ccnc1)C(=O)c1ccccc1 (stereo unspecified) | 5.4 | 29.9 | 11 | 0.537 | 12.5 | Non-Toxic | Active | Active | 4 | 0.125 | 5.8 | 17.5 | 7.9 | Active | 112.3 | Activity (Candida albicans [15]): Active; Activity (Candida albicans [16]): Active; Activity (Candida albicans [17]): Active; Activity (Candida albicans [18]): Active; Activity (Candida albicans [19]): Active; Activity (Candida albicans [20]): Active
